Measurements published in ChEMBL document CHEMBL5131470, “Structure-activity and structure-property relationship studies of spirocyclic chromanes with antimalarial activity” (Bioorg Med Chem, 2022).
pEC50: −log10 of the molar value. ≈ marks a conversion by molar mass, not a printed value.

Key:
Plasmodium falciparum [1] = test: Antimalarial activity against chloroquine-resistant Plasmodium falciparum Dd2 assessed as inhibition of parasite growth incubated for 72 hrs by SYBR green I-based DNA quantification assay; assay type: functional, organism-based; conditions: Dd2, 72 h
[2] = Cytotoxicity against human HepG2 cells assessed as reduction in cell viability incubated for 48 hrs by MTS assay; assay type: toxicity, cell-based
Outline: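 HepG2 human hepatoma cells were seeded at 2,500 cells/well in 384-well plates and incubated 24 h. Serial compound dilutions (0–40 μM range) were added, then cells were incubated a further 48 h.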

[3] = Selectivity index, ratio of EC50 for cytotoxicity against human HepG2 cells to EC50 for antimalarial activity against chloroquine-resistant Plasmodium falciparum Dd2; assay type: toxicity, cell-based; conditions: read-out: Ratio EC50
Outline: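 Human HepG2 hepatoma cells were seeded at 2,500 cells/well and grown 24 h. Serial dilutions of compound (0–40 μM) were then added for another 48 h. […] SI = EC50(HepG2)/EC50(Dd2).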

Plasmodium falciparum [4] = test: Antiplasmodial activity against chloroquine-sensitive Plasmodium falciparum D6 assessed as inhibition of parasite growth incubated for 48 hrs by time zero-[3H]hypoxanthine incorporation assay; assay type: functional, organism-based
Plasmodium falciparum [5] = test: Antiplasmodial activity against artemisinin-resistant Plasmodium falciparum ARC08-022 assessed as inhibition of parasite growth incubated for 48 hrs by time zero-[3H]hypoxanthine incorporation assay; assay type: functional, organism-based
[6] = Octanol-water distribution coefficient, logD of the compound at pH 3 by HPLC-based analysis; assay type: physicochemical
[7] = Octanol-water distribution coefficient, logD of the compound at pH 7.4 by HPLC-based analysis; assay type: physicochemical
[8] = Aqueous solubility of the compound at pH 2 by HPLC analysis; assay type: physicochemical; conditions: aqueous solution
Outline: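 Aqueous solubility was measured at pH 2.0 with an in-house HPLC assay. Values are reported as bins: ≤10 μM, 10–20 μM, 20–40 μM, 40–80 μM and ≥80 μM.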

[9] = Aqueous solubility of the compound at pH 6.5; conditions: aqueous solution
Plasmodium falciparum [10] = test: Selectivity for antiplasmodial activity for chloroquine-resistant Plasmodium falciparum Dd2 over antiplasmodial activity against chloroquine-sensitive Plasmodium falciparum D6; assay type: functional
Plasmodium falciparum [11] = test: Selectivity for antiplasmodial activity for chloroquine-resistant Plasmodium falciparum Dd2 over antiplasmodial activity against artemisinin-resistant Plasmodium falciparum ARC08-022; assay type: functional
Plasmodium falciparum [12] = test: Selectivity for antiplasmodial activity for chloroquine-sensitive Plasmodium falciparum 3D7 over antiplasmodial activity against chloroquine-sensitive Plasmodium falciparum D6; assay type: functional
Plasmodium falciparum [13] = test: Selectivity for antiplasmodial activity for chloroquine-sensitive Plasmodium falciparum 3D7 over antiplasmodial activity against artemisinin-resistant Plasmodium falciparum ARC08-022; assay type: functional

Row | SMILES | pEC50 (Plasmodium falciparum [1]) | EC50 at 48 h [2] [nM] | selectivity ratio [3] | pEC50 (Plasmodium falciparum [4]) | pEC50 (Plasmodium falciparum [5]) | logD [6] | logD [7] | solubility [8] [µM] | solubility [9] [µM] | Selectivity ratio (Plasmodium falciparum [10]) | Selectivity ratio (Plasmodium falciparum [11]) | Selectivity ratio (Plasmodium falciparum [12]) | Selectivity ratio (Plasmodium falciparum [13])
1 | OC1CC2(CCN(CCC3CCCCC3)CC2)Oc2c1ccc1ccccc21 (configuration not stated) | 6.30 | 14000 | 35.1 | 6.30 | 6.20 | 2.97 | 3.54 | 40 (≈ 15.2 µg/mL) | 20 (≈ 7.59 µg/mL) | – | – | – | –
2 | OC(CN1CCC2(CCc3ccc4ccccc4c3O2)CC1)c1ccc(F)c(F)c1 (configuration not stated) | 6.28 | > 20000 | > 10.4 | 6.51 | 6.01 | 3.05 | 4 | 40 (≈ 16.4 µg/mL) | ≤ 10 | – | – | – | –
3 | OC(CN1CCC2(CC1)CC(O)c1ccc3ccccc3c1O2)c1ccc(F)c(F)c1 (configuration not stated) | 6.49 | > 20000 | > 53.3 | 5.83 | 5.74 | – | – | – | – | 3 | 3 | 3 | 3
